In ChEMBL document CHEMBL3046604, “Synthesis and fungistatic activity of new groups of 2,4-dihydroxythiobenzoyl derivatives against phytopathogenic fungi” (J Agric Food Chem, 2003):

Legend:
Rhizoctonia solani [1] = assay: Fungistatic activity against Rhizoctonia solani assessed as mycelial growth inhibition at 20 ug/ml after 4 to 8 days relative to control; format: functional; settings: read-out: GI
Procedure, shortened: (§1)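 Compound solutions or suspensions were diluted into PDA agar to final 200 or 20 µg/mL and poured into Petri dishes. Once the agar set, mycelium-covered agar disks of the fungus were placed at three sites on the surface. Linear colony growth was measured after 4-8 days, depending on the culture. Inhibition J = [(C − T)/C] × 100 versus untreated control, reported on a four-degree scale.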

Botrytis cinerea [2] = assay: Fungistatic activity against Botryotinia fuckeliana assessed as mycelial growth inhibition at 20 ug/ml after 4 to 8 days relative to control; format: functional; settings: read-out: GI; procedure, shortened: as §1
Alternaria alternata [3] = assay: Fungistatic activity against Alternaria alternata assessed as mycelial growth inhibition at 20 ug/ml after 4 to 8 days relative to control; format: functional; settings: read-out: GI; procedure, shortened: as §1
Blumeria graminis [4] = assay: Fungistatic activity against Blumeria graminis infested wheat seedling assessed as inhibition of fungal infection at 1000 ug/ml applied as spray after 7 to 14 days under green house conditions relative to control; format: functional
Procedure, shortened: (§2)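 Greenhouse test on healthy wheat seedlings with Erysiphe graminis. At the well-developed first-leaf stage, plants were sprayed with compound solution at 1000 or 500 µg/mL, 10 mL of solution per treatment, with three repeats in 9 cm paraffin cups.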

Fusarium culmorum [5] = assay: Fungistatic activity against Fusarium culmorum assessed as mycelial growth inhibition at 200 ug/ml after 4 to 8 days relative to control; format: functional; settings: read-out: GI; procedure, shortened: as §1
Phytophthora cactorum [6] = assay: Fungistatic activity against Phytophthora cactorum assessed as mycelial growth inhibition at 200 ug/ml after 4 to 8 days relative to control; format: functional; settings: read-out: GI; procedure, shortened: as §1
Rhizoctonia solani [7] = assay: Fungistatic activity against Rhizoctonia solani assessed as mycelial growth inhibition at 200 ug/ml after 4 to 8 days relative to control; format: functional; settings: read-out: GI; procedure, shortened: as §1
Fusarium culmorum [8] = assay: Fungistatic activity against Fusarium culmorum assessed as mycelial growth inhibition at 20 ug/ml after 4 to 8 days relative to control; format: functional; settings: read-out: GI; procedure, shortened: as §1
[9] = Lipophilicity, log K of the compound in methanol-water mixture by HPLC; format: physicochemical
Procedure, shortened: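 Reversed-phase HPLC on a Hypersil BDS C18 column (5 µm, 150 × 4.6 mm) with UV detection at 320 nm. Samples were dissolved in methanol. Mobile phase was methanol at varying volume fractions in 10 mM acetate buffer pH 4, run at 1 mL/min and room temperature. Dead time was taken from injection of acetone dissolved in water.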

Blumeria graminis [10] = assay: Fungistatic activity against Blumeria graminis infested wheat seedling assessed as inhibition of fungal infection at 500 ug/ml applied as spray after 7 to 14 days under green house conditions relative to control; format: functional; procedure, shortened: as §2
Phytophthora cactorum [11] = assay: Fungistatic activity against Phytophthora cactorum assessed as mycelial growth inhibition at 20 ug/ml after 4 to 8 days relative to control; format: functional; settings: read-out: GI; procedure, shortened: as §1
Alternaria alternata [12] = assay: Fungistatic activity against Alternaria alternata assessed as mycelial growth inhibition at 200 ug/ml after 4 to 8 days relative to control; format: functional; settings: read-out: GI; procedure, shortened: as §1
Botrytis cinerea [13] = assay: Fungistatic activity against Botryotinia fuckeliana assessed as mycelial growth inhibition at 200 ug/ml after 4 to 8 days relative to control; format: functional; settings: read-out: GI; procedure, shortened: as §1

Row | log K [9] | Compound | inhibition of growth at 20 µg/mL (Rhizoctonia solani [1]) [%] | inhibition of growth at 20 µg/mL (Botrytis cinerea [2]) [%] | inhibition of growth at 20 µg/mL (Alternaria alternata [3]) [%] | inhibition at 1000 µg/mL (Blumeria graminis [4]) [%] | inhibition of growth at 200 µg/mL (Fusarium culmorum [5]) [%] | inhibition of growth at 200 µg/mL (Phytophthora cactorum [6]) [%] | inhibition of growth at 200 µg/mL (Rhizoctonia solani [7]) [%] | inhibition of growth at 20 µg/mL (Fusarium culmorum [8]) [%] | inhibition at 500 µg/mL (Blumeria graminis [10]) [%] | inhibition of growth at 20 µg/mL (Phytophthora cactorum [11]) [%] | inhibition of growth at 200 µg/mL (Alternaria alternata [12]) [%] | inhibition of growth at 200 µg/mL (Botrytis cinerea [13]) [%]
1 | 0.642 | Oc1ccc(C(=S)NN=C(c2ccccc2)c2ccccc2)c(O)c1 | 0 | 0 | 0 | 21 | 0 | 41 | 0 | 0 | 0 | 0 | 41 | 0
2 | 0.229 | Oc1ccc(C(=S)NNC(=S)Nc2cccc(Cl)c2)c(O)c1 | 0 | 0 | 0 | 0 | 0 | 61 | 0 | 0 | 0 | 0 | 0 | 0
3 | 0.405 | O=C(O)c1cc2cc(OCc3ccccc3)ccc2n1C(=S)c1ccc(O)cc1O | 0 | 0 | 0 | 21 | 21 | 41 | 0 | 0 | 0 | 0 | 21 | 0
4 | 0.373 | N#CCc1nn(-c2ccccc2)c(NC(=S)c2ccc(O)cc2O)c1C#N | 0 | 0 | 0 | 21 | 0 | 61 | 21 | 0 | 0 | 0 | 41 | 21
5 | 0.232 | Oc1ccc(C(=S)NN=C2c3ccccc3-c3ccccc32)c(O)c1 | 0 | 0 | 0 | 0 | 0 | 41 | 0 | 0 | 0 | 0 | 41 | 21
6 | 0.035 | Oc1ccc(C(=S)Nc2cc(C(F)(F)F)ccc2N2CCOCC2)c(O)c1 | 0 | 0 | 0 | 0 | 21 | 41 | 0 | 0 | 0 | 0 | 21 | 21
